According to paper PMC7816766 (Journal of Medicinal Chemistry, 2020):

Legend:
[1] = test system: MDA-MB-231 and MDA-MB-468 cells; test: Induction of apoptosis, PARP cleavage by Western blotting; format: cell-based, human; conditions: 1 or 3 μM, 3–24 h
[2] = test system: MDA-MB-231 or MDA-MB-468 cells; test: Cell viability/growth of breast cancer cells harboring active STAT3; format: cell-based, human; conditions: at 1 μM or less
[3] = test system: MDA-MB-231 cells; test: Clonogenic; format: cell-based, human; conditions: treated once
Method in brief: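 Cells were seeded as single-cell cultures at 250 cells per well. They were treated once the next day with test compound at 0–1 μM and cultured until large colonies were visible. Colonies were stained with crystal violet for 4 h and photographed. Data came from three independent determinations.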

[4] = test system: STAT3 DNA-binding activity in MDA-MB-468 cells; test: Constitutive STAT3 DNA-binding activity in treated breast cancer cells; format: cell-based, human
Method in brief: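 MDA-MB-468 cells were treated with 5 μM test compound for 1–3 h; controls received 0.05% DMSO. Nuclear extracts of equal total protein were incubated with 33P-labelled hSIE probe (c-fos m67 variant) for 30 min at 30 °C. STAT3:DNA complexes were then resolved by EMSA. Results came from two to three independent determinations.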

[5] = test system: pY705STAT3; test: Immunoblotting for pY705STAT3 in treated breast cancer cells; format: cell-based, human; conditions: 1–5 μM, 0–24 h (BBI-608 0.5–5 μM, 2–3 h)
Method in brief: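 Controls received 0.05% DMSO. Equal-protein RIPA whole-cell lysates were immunoblotted for pY705STAT3, STAT3 and tubulin. Results came from two to three independent determinations.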

[6] = test system: c-Myc, VEGF, Bcl-2, survivin; test: Immunoblotting for STAT3 target gene expression in MDA-MB-231 cells; format: cell-based, human; conditions: 1 or 3 μM, 3–24 h
Method in brief: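 MDA-MB-231 cells were treated with 1 or 3 μM test compound for 3–24 h; controls received 0.05% DMSO. Whole-cell lysates were prepared in RIPA buffer. Equal total protein was run on SDS-PAGE and immunoblotted for c-Myc, Bcl-2, VEGF and survivin, with tubulin as loading control. Results came from two to three independent determinations.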

[7] = Human HLM MetID study; format: in vitro ADME; conditions: preliminary results
[8] = test system: EGFR, JAK2, Src, AKT and ERK1/2; test: Immunoblotting for nonspecific effects in MDA-MB-231 cells; format: cell-based, human; conditions: 1 or 3 μM
[9] = test system: human breast cancer cells; test: Combination treatment with docetaxel or cisplatin, CyQuant assay; format: cell-based; conditions: 1 μM 7g for 6 h, then 0–100 nM docetaxel or 0–20 μM cisplatin, 72 h

O=C1OCc2cc(N(Cc3ccc(C4CCCCC4)cn3)C(=O)[C@H]3CCN3S(=O)(=O)c3c(F)c(F)c(F)c(F)c3F)ccc21 [Compound 7g]
PARP cleavage [1]: induced poly (ADP-ribose) polymerase (PARP) cleavage | viability, anchorage-dependent and independent growth, and colony formation [2]: strongly inhibited | inhibition of colony formation ([3]; 0.5 μM): significant inhibition of colony formation | inhibition of colony formation ([3]; 1 μM): complete inhibition of colony formation | earliest time of inhibition of STAT3 DNA-binding activity in cells ([4]; MDA-MB-468): 5 min | constitutive STAT3 DNA-binding activity in cells ([4]; cells treated with 1–5 μM (BBI-608 0.5–5 μM, 2–3 h)): inhibited to variable degrees | pY705STAT3 in breast cancer cells [5]: inhibited pY705STAT3 in dose- and time-dependent manner | expression of STAT3 target genes c-Myc, VEGF, Bcl-2, survivin [6]: inhibited the expression | species found in HLM MetID study [7]: both the parent compound and its hydroxy-acid metabolite | effect on tyrosine kinases EGFR, JAK2, Src, or AKT and ERK1/2 [8]: no measurable effect | response to combined treatment with docetaxel or cisplatin [9]: strong shift of the dose–response curves to the left indicative of an enhanced response
